The values below come from ChEMBL document CHEMBL1128739, “Structure-activity relationships in the 8-amino-6,7,8,9-tetrahydro-3H-benz[e]indole ring system. 2. Effects of 8-amino nitrogen substitution on serotonin receptor binding and pharmacology” (J Med Chem, 1995).

For assay [1], the system named is Rattus norvegicus. Put plainly: The compound was tested in vivo for biochemical effect against the changes in different brain area levels of DOPA in reserpinized rat corpus striatum at dose 12.5 uM/kg; Inactive. Type of assay: functional, organism-based. The essentials:
(§1)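 Male Sprague-Dawley rats (200-300 g) pretreated with reserpine 5 mg/kg sc 18 h before. Injection volume 5 mL/kg, test solutions at neutral pH. DOPA and 5-HTP in limbic system, striatum and hemispheres measured by HPLC with electrochemical detection. Dose-response curves from four to six dose levels (n = 4) per brain area.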

Assay [2] relates to Rattus norvegicus. Put plainly: In vivo changes in different brain area levels of 5-HTP in reserpinized rat corpus striatum. The assay is classed as functional. The essentials: (§2)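 Male Sprague-Dawley rats (200-300 g) pretreated with reserpine 5 mg/kg sc 18 h before. Injection volume 5 mL/kg at neutral pH. Brain-region 5-HTP measured by HPLC with electrochemical detection. Dose-response curves used four to six doses, n = 4.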

Assay [3] deals with Rattus norvegicus. The assay can be described thus: In vivo for biochemical effect against brain area levels of 5-HTP in reserpinized rat hemispheres (mainly cortex). Type of assay: functional. The essentials:
as §1

Assay [4] has as its system Rattus norvegicus. The assay can be described thus: The compound was tested in vivo for biochemical effect against the changes in different brain area levels of DOPA in reserpinized rat hemispheres (mainly cortex)at dose 12.5 uM/kg; Inactive. The assay is classed as functional, organism-based.
Another assay has as its target D(3) dopamine receptor (Rattus norvegicus, UniProt P19020). Put plainly: In vitro binding affinity against cloned mammalian Dopamine receptor D3 expressed in CHO cells by, using [3H]-spiperone as radioligand. The assay is classed as cell-based.
For assay [5], the target named is 5-hydroxytryptamine receptor 1D (Homo sapiens, UniProt P28221). The assay can be described thus: In vitro binding affinity against cloned mammalian 5-hydroxytryptamine 1D receptor alpha expressed in CHO cells, by using [3H]5-HT as radioligand. The assay is classed as cell-based. The essentials: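 Competition binding on CHO-cell membranes (20-60 μg protein) in 50 mM Tris, 5 mM MgCl2, 0.1% ascorbic acid, pH 7.4. Nonspecific binding defined with excess serotonin. 11 drug concentrations, each in duplicate. Incubated 1 h at room temperature, protected from light, then filtered and scintillation counted. IC50 taken from a one-site fit; Ki by Cheng-Prusoff.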
Chain of 5-hydroxytryptamine receptor 1D (P28221 whole entry): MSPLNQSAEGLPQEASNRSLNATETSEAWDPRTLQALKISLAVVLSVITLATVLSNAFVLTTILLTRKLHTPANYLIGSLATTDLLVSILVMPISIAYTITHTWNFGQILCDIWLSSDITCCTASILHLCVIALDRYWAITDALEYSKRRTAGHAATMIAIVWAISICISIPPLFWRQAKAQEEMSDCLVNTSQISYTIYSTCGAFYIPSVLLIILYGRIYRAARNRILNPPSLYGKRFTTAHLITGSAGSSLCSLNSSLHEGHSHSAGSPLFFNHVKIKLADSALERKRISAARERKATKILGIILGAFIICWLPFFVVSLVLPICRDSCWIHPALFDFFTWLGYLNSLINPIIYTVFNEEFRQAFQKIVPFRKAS

Assay [6] concerns Rattus norvegicus. The assay can be described thus: In vivo changes in different brain area levels of 5-HTP in reserpinized rat limbic system. The assay is classed as functional. Summed up: as §2
For assay [7], the target named is 5-hydroxytryptamine receptor 1B (Homo sapiens, UniProt P28222). Put plainly: In vitro binding affinity against cloned mammalian 5-hydroxytryptamine 1D receptor beta expressed in CHO cells, by using [3H]5-HT as radioligand. The assay is classed as cell-based. Summed up: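 Membranes from CHO cells stably expressing the cloned receptor, made by mechanical disruption in ice-cold Tris/EDTA/EGTA pH 7.4 and differential centrifugation. [3H]serotonin at 1.7 nM in 50 mM Tris, 5 mM MgCl2, 0.1% ascorbic acid, pH 7.4. 11 drug concentrations in duplicate, 1 h at room temperature protected from light, then filtration. Excess serotonin defines nonspecific binding. One-site IC50 fit, Ki by Cheng-Prusoff.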
Chain of 5-hydroxytryptamine receptor 1B (P28222 whole entry): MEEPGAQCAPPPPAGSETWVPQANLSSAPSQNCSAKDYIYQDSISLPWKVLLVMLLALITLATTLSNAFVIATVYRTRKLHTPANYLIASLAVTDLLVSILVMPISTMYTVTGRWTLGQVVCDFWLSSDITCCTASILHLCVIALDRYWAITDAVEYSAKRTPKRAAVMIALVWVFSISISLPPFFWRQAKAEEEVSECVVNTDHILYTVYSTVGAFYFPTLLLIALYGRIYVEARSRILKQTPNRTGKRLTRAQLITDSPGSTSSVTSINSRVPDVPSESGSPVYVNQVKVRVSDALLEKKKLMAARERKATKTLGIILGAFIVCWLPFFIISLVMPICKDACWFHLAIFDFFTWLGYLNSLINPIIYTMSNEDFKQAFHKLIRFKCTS

Assay [8] relates to Rattus norvegicus. The assay can be described thus: The compound was tested in vivo for biochemical effect against the changes in different brain area levels of DOPA in reserpinized rat limbic system at dose 12.5 uM/kg; Inactive. The assay is classed as functional, organism-based.
Assay [9] deals with T1, D(2) dopamine receptor (Rattus norvegicus, UniProt P61169). Put plainly: In vitro binding affinity against cloned mammalian Dopamine receptor D2 expressed in CHO cells using [3H]U-86170 as radioligand. Type of assay: cell-based. To be noted: read-out: Ki. The essentials: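 Membranes from CHO cells (20-60 μg protein) in 20 mM HEPES, 10 mM MgSO4, pH 7.4. Nonspecific binding defined with excess haloperidol. 11 concentrations, each in duplicate. Incubated 1 h at room temperature, then filtered and counted. IC50 from a one-site competition fit, converted to Ki by Cheng-Prusoff.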
T1 sequence (P61169 whole entry): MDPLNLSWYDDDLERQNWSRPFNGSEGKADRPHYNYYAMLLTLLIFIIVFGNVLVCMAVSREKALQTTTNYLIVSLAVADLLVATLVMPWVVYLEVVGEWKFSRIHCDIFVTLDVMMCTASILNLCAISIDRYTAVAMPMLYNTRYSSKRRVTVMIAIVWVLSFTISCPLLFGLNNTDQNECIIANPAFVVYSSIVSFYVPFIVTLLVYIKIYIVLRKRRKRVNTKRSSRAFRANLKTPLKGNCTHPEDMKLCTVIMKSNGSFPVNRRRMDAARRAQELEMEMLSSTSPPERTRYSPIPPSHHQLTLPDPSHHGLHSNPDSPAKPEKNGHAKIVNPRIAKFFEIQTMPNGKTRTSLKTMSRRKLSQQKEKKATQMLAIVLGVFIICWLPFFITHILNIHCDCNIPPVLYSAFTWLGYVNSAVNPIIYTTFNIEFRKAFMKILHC

The subject of assay [10] is Rattus norvegicus. Put plainly: The compound was tested in vivo for biochemical effect against the changes in different brain area levels of DOPA in reserpinized rat limbic system at dose 12.5 uM/kg; inactive. Type of assay: functional, organism-based. Summed up: as §1
Assay [11] deals with Rattus norvegicus. The assay can be described thus: The compound was tested in vivo for biochemical effect against the changes in different brain area levels of DOPA in reserpinized rat corpus striatum at dose 12.5 uM/kg; inactive. Type of assay: functional, organism-based. Summed up: as §1
Assay [12] concerns Rattus norvegicus. Put plainly: The compound was tested in vivo for biochemical effect against the changes in different brain area levels of DOPA in reserpinized rat hemispheres (mainly cortex)at dose 12.5 uM/kg; inactive. The assay is classed as functional, organism-based. Summed up: as §1
Assay [13] concerns Rattus norvegicus. The assay can be described thus: The compound was tested in vivo for biochemical effect against the changes in different brain area levels of DOPA in reserpinized rat limbic system at dose 12.5 uM/kg; Partial effect. The assay is classed as functional, organism-based.
Assay [14] concerns Rattus norvegicus. Put plainly: The compound was tested in vivo for biochemical effect against the changes in different brain area levels of DOPA in reserpinized rat hemispheres (mainly cortex)at dose 12.5 uM/kg; Partial effect. Type of assay: functional, organism-based.
Assay [15] has as its system Rattus norvegicus. The assay can be described thus: The compound was tested in vivo for biochemical effect against the changes in different brain area levels of DOPA in reserpinized rat corpus striatum at dose 12.5 uM/kg; Partial effect. The assay is classed as functional, organism-based. The essentials:
as §1

Assay [16] has as its system Rattus norvegicus. Put plainly: The compound was tested in vivo for biochemical effect against the changes in different brain area levels of DOPA in reserpinized rat corpus striatum at dose 50 uM/kg; inactive. The assay is classed as functional, organism-based.
In assay [17] the test system is Rattus norvegicus. The assay can be described thus: The compound was tested in vivo for biochemical effect against the changes in different brain area levels of 5-HTP in reserpinized rat hemispheres (mainly cortex)at dose 3.1 uM/kg; inactive. The assay is classed as functional, organism-based.
Assay [18] deals with Rattus norvegicus. Put plainly: The compound was tested in vivo for biochemical effect against the changes in different brain area levels of DOPA in reserpinized rat hemispheres (mainly cortex)at dose 3.1 uM/kg; inactive. Type of assay: functional, organism-based.
The test system of assay [19] is Rattus norvegicus. The assay can be described thus: The compound was tested in vivo for biochemical effect against the changes in different brain area levels of DOPA in reserpinized rat limbic system at dose 50 uM/kg; inactive. The assay is classed as functional, organism-based.
Assay [20] addresses T1, D(2) dopamine receptor. The assay can be described thus: Binding affinity rat Dopamine receptor D2 expressed in CHO-K1 cells by [3H]U-86170 displacement. Type of assay: cell-based.
Assay [21] has as its system Rattus norvegicus. Put plainly: The compound was tested in vivo for biochemical effect against the changes in different brain area levels of 5-HTP in reserpinized rat corpus striatum at dose 25 uM/kg; Inactive. Type of assay: functional, organism-based.
In assay [22] the test system is Rattus norvegicus. The assay can be described thus: The compound was tested in vivo for biochemical effect against the changes in different brain area levels of 5-HTP in reserpinized rat hemispheres (mainly cortex)at dose 25 uM/kg; Inactive. The assay is classed as functional, organism-based.
Assay [23] concerns Rattus norvegicus. Put plainly: The compound was tested in vivo for biochemical effect against the changes in different brain area levels of DOPA in reserpinized rat corpus striatum at dose 25 uM/kg; Inactive. The assay is classed as functional, organism-based.
Assay [24] relates to Rattus norvegicus. The assay can be described thus: The compound was tested in vivo for biochemical effect against the changes in different brain area levels of DOPA in reserpinized rat limbic system at dose 25 uM/kg; Inactive. The assay is classed as functional, organism-based.
The test system of assay [25] is Rattus norvegicus. Put plainly: The compound was tested in vivo for biochemical effect against the changes in different brain area levels of DOPA in reserpinized rat hemispheres (mainly cortex)at does 25 uM/kg; Inactive. The assay is classed as functional, organism-based.
Assay [26] has as its system Rattus norvegicus. The assay can be described thus: The compound was tested in vivo for biochemical effect against the changes in different brain area levels of 5-HTP in reserpinized rat limbic system at dose 25 uM/kg; Inactive. The assay is classed as functional, organism-based.

For orientation: ED50 means the dose at which the effect has come halfway, by size or by number of responders. Broadly, the Ki is a dissociation constant, usually derived from enzyme kinetics or from competition with a known ligand.

Calls of active or inactive are those of the source. The rule behind the calls is not given here.

Chain of D(3) dopamine receptor (P19020 whole entry): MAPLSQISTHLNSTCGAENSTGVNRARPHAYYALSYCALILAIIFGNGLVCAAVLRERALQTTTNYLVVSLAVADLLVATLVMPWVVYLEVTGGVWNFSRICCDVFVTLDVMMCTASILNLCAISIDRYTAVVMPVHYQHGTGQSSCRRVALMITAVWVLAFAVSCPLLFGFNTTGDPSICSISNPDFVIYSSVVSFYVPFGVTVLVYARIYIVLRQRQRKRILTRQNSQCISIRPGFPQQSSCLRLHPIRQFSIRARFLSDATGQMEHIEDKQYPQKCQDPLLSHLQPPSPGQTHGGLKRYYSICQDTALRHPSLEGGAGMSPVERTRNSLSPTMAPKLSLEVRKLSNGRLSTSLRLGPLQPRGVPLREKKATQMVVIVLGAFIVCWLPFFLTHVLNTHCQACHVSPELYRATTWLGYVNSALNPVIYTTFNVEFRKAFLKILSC

With `CCCN(CCCCN1C(=O)CC(C)(C)CC1=O)[C@@H]1CCc2ccc3[nH]cc(C=O)c3c2C1`, the ED50 result in the assay with Rattus norvegicus [1], with Rattus norvegicus [4] and with Rattus norvegicus [8] was “inactive” each time. The ED50 in the assay with Rattus norvegicus [2] came to 2.98 µmol/kg; in the assay with Rattus norvegicus [3] it was 4.63 µmol/kg; with Rattus norvegicus [6], 3.78 µmol/kg. Besides, the Ki on D(3) dopamine receptor (read-out: Ki) was found to be 154 nM; in assay [5], 5 nM; in [7] it was 119 nM; on D(2) dopamine receptor [9], 62 nM.
For the molecule `CCCN(CC(C)C)[C@@H]1CCc2ccc3[nH]ccc3c2C1`, the ED50 result in the assay with Rattus norvegicus [10], in the assay with Rattus norvegicus [11] and in the assay with Rattus norvegicus [12] was “inactive” each time. Besides, the ED50 with Rattus norvegicus [2] worked out at 1.23 µmol/kg; in the assay with Rattus norvegicus [3], 3.59 µmol/kg; with Rattus norvegicus [6] it was 1.8 µmol/kg. Further, the Ki on D(3) dopamine receptor (read-out: Ki) was 18 nM; in assay [5], 35 nM; in [7], 219 nM; at D(2) dopamine receptor [9] it was 5.7 nM.
With `O=Cc1c[nH]c2ccc3c(c12)CC(N1CCCC1)CC3` (configuration not stated), the ED50 result in the assay with Rattus norvegicus [13] was “Weak activity”; in the assay with Rattus norvegicus [14], “Weak activity”; with Rattus norvegicus [2], 0.58 µmol/kg; in the assay on Rattus norvegicus [15], “Weak activity”; in the assay with Rattus norvegicus [3] it was 0.86 µmol/kg; in the assay with Rattus norvegicus [6], 0.58 µmol/kg. In addition, the Ki result on D(3) dopamine receptor (cho) was “Not Active”; at D(2) dopamine receptor [9] it was over 1000 nM.
With `c1ccc(CCCNCC2CCc3ccc4[nH]ccc4c3C2)cc1` (configuration not stated), the ED50 result with Rattus norvegicus [16], in the assay with Rattus norvegicus [17], in the assay with Rattus norvegicus [18] and with Rattus norvegicus [19] was “inactive” each time. In the assay with Rattus norvegicus [2], this molecule came in with an ED50 of 34 µmol/kg. The Ki came to 199 nM on D(3) dopamine receptor (read-out: Ki), 63 nM in [5], 32 nM at D(2) dopamine receptor [20] and 228 nM in assay [7].
As for `CCCN(CCCCN1C(=O)CC(C)(C)CC1=O)[C@H]1CCc2ccc3[nH]cc(C=O)c3c2C1`, the ED50 entry with Rattus norvegicus [21], in the assay with Rattus norvegicus [22], with Rattus norvegicus [23], in the assay on Rattus norvegicus [24], in the assay on Rattus norvegicus [25] and with Rattus norvegicus [26] was “inactive” in each case. Also, the Ki at D(3) dopamine receptor (read-out: Ki) came out at 1270 nM; in assay [5], 250 nM; in [7], 1620 nM; at D(2) dopamine receptor [9], 859 nM.
